Where “and” joins values, the source holds several entries; their conditions need not be identical. Identical values can stand only once.
Key:
carboxylate esterase [1] = test: Half life period in the absence or presence of pig liver carboxylate esterase at 25 degrees C in aqueous solution of C + esterase (10-fold unit equiv); assay type: ADME
Procedure, shortened: (§1)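 Drug at 20 μM in 0.05 M phosphate buffer, pH 7.4, pre-equilibrated, then given porcine liver carboxylate esterase (200 units/mg) at 2, 5, 10 or 20 units per μmol substrate. At 0.25–60 min samples were vortexed and centrifuged, and the supernatant measured for parent drug by C-18 HPLC. Half-life came from pseudo-first-order least-squares regression.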

[2] = Half life period in the absence or presence of pig liver carboxylate esterase at 25 degrees C in aqueous solution of 0.05 M acetate buffer at pH 4.0; assay type: ADME; details: in vivo
Procedure, shortened: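 Drug at 20 μM in 0.05 M acetate buffer, pH 4.0, no enzyme. Aliquots were taken at set times (about 2–250 h) and the parent drug measured by reverse-phase C-18 HPLC (CH3CN–0.05 N acetate pH 4.0, 2:3). Half-life came from linear least-squares regression of pseudo-first-order loss.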

carboxylate esterase [3] = test: Half life period in the absence or presence of pig liver carboxylate esterase at 25 degrees C in aqueous solution of C + esterase (2-fold unit equiv); assay type: ADME; procedure, shortened: as §1
CHO [4] = test: The compound was tested in vitro for growth inhibition of subline (CHO/DOX) with acquired resistance to doxorubicin; assay type: functional, cell-based; details: Cricetulus griseus
Procedure, shortened: (§2)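 Exponentially growing CHO cells, or the P-glycoprotein-overexpressing doxorubicin-resistant CHO/DOX subline, were seeded at 1.5 × 10⁴ cells/mL in McCoy's 5A with 10% FCS. They were exposed to at least 7 concentrations (2 × 10⁻¹² to 2 × 10⁻⁵ M) for 6 days at 37 °C. Cells were then formaldehyde-fixed, crystal-violet-stained and counted microscopically. IC50 (50% growth inhibition versus untreated controls) was taken from dose–response curves, mean of duplicates.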

CHO [5] = test: The compound was tested in vitro for growth inhibition of Chinese Hamster Ovary(CHO) cells; assay type: functional, cell-based; details: Cricetulus griseus; procedure, shortened: as §2
carboxylate esterase [6] = test: Half life period in the absence or presence of pig liver carboxylate esterase at 25 degrees C in aqueous solution of C + esterase (5-fold unit equiv); assay type: ADME; procedure, shortened: as §1
[7] = Half life period in the absence or presence of pig liver carboxylate esterase at 25 degrees C in aqueous solution of 0.05 M phosphate buffer at pH 7.4; details: 0.05 M phosphate buffer (aqueous solution)
carboxylate esterase [8] = test: Half life period in the absence or presence of pig liver carboxylate esterase at 25 degrees C in aqueous solution of C + esterase (20-fold unit equiv); assay type: ADME; procedure, shortened: as §1

SMILES	half-life (carboxylate esterase [1]) [min]	T1/2 [2]	half-life (carboxylate esterase [3]) [min]	IC50 (CHO [4]) [nM]	IC50 (CHO [5]) [nM]	half-life (carboxylate esterase [6]) [min]	half-life [7] [min]	half-life (carboxylate esterase [8]) [min]
COc1cccc2c1C(=O)c1c(O)c3c(c(O)c1C2=O)CC(O)(C(=O)CO)CC3OC1CC(NCCCCC(OC(C)=O)OC(C)=O)C(O)C(C)O1.Cl (centres undefined)	1	> 240 h and 97 h	27	0.7	0.4	4	1440	0.333
CCCCCNC1CC(OC2CC(O)(C(=O)CO)Cc3c(O)c4c(c(O)c32)C(=O)c2c(OC)cccc2C4=O)OC(C)C1O (centres undefined)				420	57			
COc1cccc2c1C(=O)c1c(O)c3c(c(O)c1C2=O)CC(O)(C(=O)CO)CC3OC1CC(NCCCCCOC(C)=O)C(O)C(C)O1 (centres undefined)				350	83			
COc1cccc2c1C(=O)c1c(O)c3c(c(O)c1C2=O)C[C@@](O)(C(=O)CO)C[C@@H]3O[C@H]1C[C@H](N)[C@H](O)[C@H](C)O1 [DOXORUBICIN]				6000	60			

Source: ChEMBL document CHEMBL1126218, “N-(5,5-diacetoxypent-1-yl)doxorubicin: a new intensely potent doxorubicin analogue” (J Med Chem, 1992)
